Experimental findings from ChEMBL document CHEMBL5712087, “Targeting bromodomain-containing protein 4 (BRD4) inhibits MYC expression in colorectal cancer cells” (Neoplasia, 2019) are described below.

Activity calls are given as the source filed them. The calls are words filed in the database; no cut-off is given here.

Experiment [1] deals with T1, Protein cereblon/Bromodomain-containing protein 4 (Homo sapiens) (UniProt O60885+Q96SW2). Description: PROTAC activity at BRD4/Cereblon in human Caco-2 cells assessed as decrease in MYC protein expression at 5 to 10 uM for 24 hrs by Western blot analysis. The format is cell-based. The note with it: dose 5-10 µM. The gist of the method:
(§1)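 Eight CRC lines exposed 24 h to PROTAC at 5 or 10 µM (stocks 2 mM in DMSO, diluted in PBS or medium). Lysis in RIPA with protease/phosphatase inhibitors and 2.5 mmol/l DTT; 15 µg protein on 10% SDS-PAGE, semi-dry transfer to nitrocellulose. Anti-BRD4 or anti-MYC at 1:1,000 overnight at 4 °C; GAPDH or β-actin loading control; chemiluminescence.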
A general note: A western blot detects proteins with antibodies after separation by electrophoresis.

Experiment [2] deals with T1, Protein cereblon/Bromodomain-containing protein 4 (Homo sapiens). Briefly: PROTAC activity at BRD4/Cereblon in human DLD-1 cells assessed as decrease in BRD4 protein degradation at 5 to 10 uM for 24 hrs by Western blot analysis. The format is cell-based. The conditions noted are these: dose 5-10 µM. The gist of the method: as §1
Experiment [3] shares this target. Description: PROTAC activity at BRD4/Cereblon in human LS174T cells assessed as complete BRD4 protein degradation at […] for 24 hrs by Western blot analysis. Type of experiment: cell-based. The gist of the method: (§2)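 Cells treated 24 h across 1 nM–10 µM range (fibroblasts at 500/1000 nM). Immunoblot: RIPA lysate with 2.5 mmol/l DTT, 15 µg per lane on 10% SDS-PAGE, nitrocellulose, 5% milk block 1 h. BRD4 or MYC primary 1:1,000 overnight at 4 °C, HRP secondary 1:10,000 for 60 min; GAPDH/β-actin loading control; ECL detection.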

Experiment [4] has the same target. Description: PROTAC activity at BRD4/Cereblon in human fibroblast cells assessed as decrease in BRD4 protein degradation at 500 to 1000 nM for 24 hrs by Western blot analysis. Type of experiment: cell-based. The conditions noted are these: dose 500-1000 nM. The procedure, abridged: as §2
The target in experiment [5] is T2, von Hippel-Lindau disease tumor suppressor/Bromodomain-containing protein 4 (Homo sapiens) (UniProt O60885+P40337). Briefly: PROTAC activity at BRD4/VHL E3 ligase in human LS174T cells assessed as BRD4 protein degradation at 250 nM for 2 hrs by Western blot analysis. Type of experiment: cell-based. The gist of the method: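 LS174t cells were exposed to PROTAC for 2 h. For washout, the PROTAC was removed by changing the culture medium and cells were harvested 22 h later. BRD4 was assessed by western blot (15 µg lysate, 10% SDS-PAGE, chemiluminescence), normalised against GAPDH/β-actin.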
T2 sequence (P40337 whole entry, looked up, other chains not shown): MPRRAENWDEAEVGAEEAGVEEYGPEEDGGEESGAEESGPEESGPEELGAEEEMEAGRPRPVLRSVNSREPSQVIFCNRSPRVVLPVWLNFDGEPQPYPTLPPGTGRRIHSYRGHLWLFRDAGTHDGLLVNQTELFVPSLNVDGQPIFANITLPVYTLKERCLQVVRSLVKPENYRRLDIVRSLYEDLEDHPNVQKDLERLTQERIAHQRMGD

Experiment [6] concerns the target T2, von Hippel-Lindau disease tumor suppressor/Bromodomain-containing protein 4 (Homo sapiens). Description: PROTAC activity at BRD4/VHL E3 ligase in human COLO 320 cells assessed as decrease in BRD4 protein degradation at 5 to 10 uM for 24 hrs by Western blot analysis. Type of experiment: cell-based. The conditions noted are these: dose 5-10 µM. The gist of the method: as §1

Experiment [7] has the same target. Description: PROTAC activity at BRD4/VHL E3 ligase in human LS174T cells assessed as BRD4 protein degradation at 1 µM for 2 hrs by Immunofluorescence analysis.
The target is the same in experiment [8]. Briefly: PROTAC activity at BRD4/VHL E3 ligase in human HT-29 cells assessed as decrease in BRD4 protein degradation at 5 to 10 uM for 24 hrs by Western blot analysis. The note with it: dose 5-10 µM. The format is cell-based. The gist of the method:
as §1

For experiment [9] the target is unchanged. Briefly: PROTAC activity at BRD4/VHL E3 ligase in human LS174T dbet1 resistant cells assessed as BRD4 protein degradation at 500 to 1000 nM for 24 hrs by Western blot analysis. The conditions noted are these: dose 500-1000 nM. The format is cell-based. The procedure, abridged:
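Resistant LS174t cells were derived by four months' exposure to rising dBET1 concentrations, with outgrowing cells expanded. Resistant and parental cells were then treated and analysed for BRD4 and MYC protein by western blot (GAPDH/β-actin control) and for MYC mRNA by qPCR normalised to PPIA/ACTB (ΔΔCq).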

The target is the same in experiment [10]. Briefly: PROTAC activity at BRD4/VHL E3 ligase in human LS174T cells assessed as BRD4 protein degradation at 250 nM pretreated with VHL siRNA by Western blot analysis. The format is cell-based.

T1 sequence (Q96SW2 whole entry, looked up, other chains not shown): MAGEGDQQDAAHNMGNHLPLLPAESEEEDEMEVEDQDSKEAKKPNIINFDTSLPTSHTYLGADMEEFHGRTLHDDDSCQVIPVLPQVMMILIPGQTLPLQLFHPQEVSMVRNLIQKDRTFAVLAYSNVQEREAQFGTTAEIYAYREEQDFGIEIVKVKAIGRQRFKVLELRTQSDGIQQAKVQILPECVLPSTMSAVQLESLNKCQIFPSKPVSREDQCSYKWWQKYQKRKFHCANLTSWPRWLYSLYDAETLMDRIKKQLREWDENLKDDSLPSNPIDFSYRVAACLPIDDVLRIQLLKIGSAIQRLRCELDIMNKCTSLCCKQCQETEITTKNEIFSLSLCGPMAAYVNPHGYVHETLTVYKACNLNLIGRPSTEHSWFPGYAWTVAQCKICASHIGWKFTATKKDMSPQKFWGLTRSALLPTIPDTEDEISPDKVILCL

In the case of `Cc1sc2c(c1C)C(c1ccc(Cl)cc1)=N[C@@H](CC(=O)NCCCCNC(=O)COc1cccc3c1C(=O)N(C1CCC(=O)NC1=O)C3=O)c1nnc(C)n1-2` (stereo not given in full), the result in experiment [1], in experiment [2], in experiment [3] and in experiment [4] was Active.
As for `Cc1ncsc1-c1ccc(CNC(=O)[C@@H]2C[C@@H](O)CN2C(=O)[C@@H](NC(=O)COCCOCCOCCNC(=O)C[C@@H]2N=C(c3ccc(Cl)cc3)c3c(sc(C)c3C)-n3c(C)nnc32)C(C)(C)C)cc1`, the outcome in experiment [5], in experiment [6], in experiment [7], in experiment [8] and in [9] was Active. In addition, in experiment [10], the outcome was inactive.
